Reference: ChEMBL document CHEMBL4765452, “Discovery of (E)-N-(4-methyl-5-(3-(2-(pyridin-2-yl)vinyl)-1H-indazol-6-yl)thiazol-2-yl)-2-(4-methylpiperazin-1-yl)acetamide (IHMT-TRK-284) as a novel orally available type II TRK kinase inhibitor capable of overcoming multiple resistant mutants” (Eur J Med Chem, 2020)
The source made the active and inactive calls. The calls are words filed in the database; no cut-off is given here.

Columns and labels:
[1] = AUC (0 to t) in Beagle dog at 1 mg/kg, iv; format: ADME, organism-based, Canis lupus familiaris; design: dose 1 mg/kg; conditions: in vivo
Method in brief: (§1)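 Intravenous and oral arms were run in parallel in each species (mice, Sprague Dawley rats, beagle dogs). Exposure is reported as AUC0-t in ng/mL·h.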

[2] = Antitumor activity against human […] cells xenografted in nude mouse assessed as tumor growth inhibition at 40 mg/kg, po administered once daily for 10 days relative to control; format: functional; conditions: KM12-Luc, 240 h, time 10 day, read-out: TGI
Method in brief: (§2)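 Nu/nu mice given 5 million KM-12-LUC cells in DMEM, 1:1 with matrigel, injected subcutaneously into the right flank; oral gavage started at tumor size 150–200 mm³, 5 mice per group, compound in 0.5% methylcellulose/0.4% Tween 80 in ddH₂O; body weight and tumor volume [(W²×L)/2] measured daily; TGI versus vehicle.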

[3] = Half life in Sprague-Dawley rat at 1 mg/kg, iv; format: ADME, organism-based; conditions: in vivo
[4] = tested on: KM12-Luc; test: Induction of cell cycle arrest in human KM-12-LUC cells assessed as accumulation at G0/G1 phase at 0.01 to 10 uM after 24 hrs by PI/RNase staining based flow cytometric analysis; format: functional; conditions: dose 0.01-10 µM
Method in brief: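 KM-12-LUC cells treated with DMSO or serially diluted compound. Cells fixed in cold 70% ethanol overnight at −20 °C, then stained with PI/RNase buffer. Cell cycle distribution measured by flow cytometry.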

[5] = Cmax in Sprague-Dawley rat at 1 mg/kg, iv; format: ADME, organism-based; design: route intravenous, dose 1 mg/kg; conditions: in vivo
[6] = tested on: KM12-Luc; test: Antitumor activity against human […] cells xenografted in nude mouse assessed as tumor growth inhibition administered orally once daily for 10 days relative to control; format: functional, cell-based; conditions: dose 40-80 mg/kg/day, time 10.0 day; method in brief: as §2
[7] = tested on: BaF3; test: Antitumor activity against mouse BAF3 cells harboring TEL fused TRKB allografted in nude mouse assessed as tumor growth inhibition at 40 mg/kg, po administered once daily for 10 days relative to control; format: functional; conditions: 240 h, time 10 day, read-out: TGI
Method in brief: (§3)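 Nu/nu mice given 1 million BaF3 cells (TEL-TRKA, TEL-TRKB, TEL-TRKC, LMNA-TRKA-F589L or LMNA-TRKA-G667S) in DMEM, 1:1 with matrigel, injected subcutaneously into the right flank; oral gavage began at 200–400 mm³, 5 mice per group, compound in 0.5% methylcellulose/0.4% Tween 80 in ddH₂O, 10 days; tumor volume [(W²×L)/2] and body weight recorded daily; TGI versus vehicle.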

[8] = Apparent volume of distribution in mouse at 1 mg/kg, iv; format: ADME, organism-based; conditions: in vivo, read-out: Vz
[9] = Toxicity in mouse xenografted with mouse BAF3 cells harboring TEL fused TRKC assessed as effect on animals behaviour at 40 to 80 mg/kg, po administered once daily for 10 days; format: organism-based; conditions: in vivo, 240 h, dose 40-80 mg/kg/day, time 10 day
Method in brief: (§4)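 nu/nu mice were given subcutaneous right-flank implants in 1:1 DMEM/matrigel: 1 million BaF3 fusion cells or 5 million KM-12-LUC cells. Oral gavage started at 150–200 mm3 (xenograft) or 200–400 mm3 (allograft). Dosing used 40 or 80 mg/kg in HKI vehicle (0.5% methylcellulose/0.4% Tween 80 in ddH2O), with 5 mice per group. Body weight was recorded daily and behaviour observed.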

[10] = target: T1, High affinity nerve growth factor receptor (Homo sapiens, UniProt P04629); test: Inhibition of human TRKA by Z-LYTE or ADP-Glo assay
T1 sequence (P04629 whole entry): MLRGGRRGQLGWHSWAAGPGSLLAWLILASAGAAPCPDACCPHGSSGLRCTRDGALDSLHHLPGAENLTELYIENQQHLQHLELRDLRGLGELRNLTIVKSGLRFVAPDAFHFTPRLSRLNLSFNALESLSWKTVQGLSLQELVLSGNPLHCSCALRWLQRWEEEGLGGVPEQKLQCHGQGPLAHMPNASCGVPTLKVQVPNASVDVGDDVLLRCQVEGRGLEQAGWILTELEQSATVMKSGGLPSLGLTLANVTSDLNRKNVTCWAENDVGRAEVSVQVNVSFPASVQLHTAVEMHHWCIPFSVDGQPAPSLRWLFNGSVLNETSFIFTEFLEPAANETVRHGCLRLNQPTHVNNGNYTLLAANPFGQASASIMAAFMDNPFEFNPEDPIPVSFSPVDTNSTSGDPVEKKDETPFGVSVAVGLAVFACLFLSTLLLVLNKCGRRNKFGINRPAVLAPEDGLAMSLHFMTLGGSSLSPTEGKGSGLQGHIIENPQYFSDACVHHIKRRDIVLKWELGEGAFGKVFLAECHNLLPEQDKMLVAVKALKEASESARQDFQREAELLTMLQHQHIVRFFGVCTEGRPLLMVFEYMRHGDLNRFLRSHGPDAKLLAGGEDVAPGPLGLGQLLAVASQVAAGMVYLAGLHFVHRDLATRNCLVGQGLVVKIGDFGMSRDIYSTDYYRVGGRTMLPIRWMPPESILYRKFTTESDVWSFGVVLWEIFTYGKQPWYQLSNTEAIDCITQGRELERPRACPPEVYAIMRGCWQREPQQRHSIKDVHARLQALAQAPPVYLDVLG
Method in brief: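 Purified kinase proteins tested biochemically in Z'LYTE or ADP-Glo format.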

[11] = Half life in Beagle dog at 5 mg/kg, po; format: ADME, organism-based, Canis lupus familiaris; conditions: in vivo
[12] = Cmax in Beagle dog at 5 mg/kg, po; format: ADME, organism-based, Canis lupus familiaris; design: route oral, dose 5 mg/kg; conditions: in vivo
[13] = tested on: BaF3; test: Antitumor activity against mouse BAF3 cells harboring TEL fused TRKC allografted in nude mouse assessed as tumor growth inhibition administered orally once daily for 10 days; format: functional, cell-based; conditions: dose 40-80 mg/kg/day, time 10.0 day; method in brief: as §3
[14] = Half life in mouse at 10 mg/kg, po; format: ADME, organism-based; conditions: in vivo
[15] = target: BDNF/NT-3 growth factors receptor (Homo sapiens, UniProt Q16620); test: Inhibition of TEL fused wild type TRKB (unknown origin) transfected in mouse BaF3 cells assessed as reduction in phosphorylation at Y515 residue after 2 hrs by Western blot analysis; format: cell-based
Chain of BDNF/NT-3 growth factors receptor (Q16620 whole entry, the tested form may be a part): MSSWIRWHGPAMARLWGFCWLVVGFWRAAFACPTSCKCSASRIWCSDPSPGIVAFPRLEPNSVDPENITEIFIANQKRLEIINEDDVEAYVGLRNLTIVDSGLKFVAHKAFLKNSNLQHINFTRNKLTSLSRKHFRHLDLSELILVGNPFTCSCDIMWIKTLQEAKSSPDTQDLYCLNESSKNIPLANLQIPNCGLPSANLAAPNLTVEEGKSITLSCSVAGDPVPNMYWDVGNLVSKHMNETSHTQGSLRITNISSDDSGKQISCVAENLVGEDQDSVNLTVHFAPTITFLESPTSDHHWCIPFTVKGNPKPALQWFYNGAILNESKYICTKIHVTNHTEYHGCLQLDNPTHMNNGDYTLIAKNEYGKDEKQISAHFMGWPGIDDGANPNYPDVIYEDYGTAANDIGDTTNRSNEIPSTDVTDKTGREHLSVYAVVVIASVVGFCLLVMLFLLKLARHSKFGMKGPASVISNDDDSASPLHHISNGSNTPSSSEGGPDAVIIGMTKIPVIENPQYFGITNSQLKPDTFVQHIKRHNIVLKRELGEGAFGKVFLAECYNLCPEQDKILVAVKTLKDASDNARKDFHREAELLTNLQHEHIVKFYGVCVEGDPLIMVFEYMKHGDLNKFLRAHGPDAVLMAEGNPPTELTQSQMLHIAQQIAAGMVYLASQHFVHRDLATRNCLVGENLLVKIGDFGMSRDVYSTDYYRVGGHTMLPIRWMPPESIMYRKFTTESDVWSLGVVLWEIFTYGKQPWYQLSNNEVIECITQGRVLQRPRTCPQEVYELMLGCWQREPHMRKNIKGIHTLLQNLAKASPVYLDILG
Method in brief: (§5)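 Isogenic BaF3 lines, made in-house, grown in RPMI 1640 with 10% FBS and 1% penicillin/streptomycin at 37 °C under 5% CO2. Serially diluted compound added for 2 h. Cells collected and lysed, and lysates analysed by western blotting for phospho-TRK. EC50 derived from the blots.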

[16] = Antiproliferative activity in mouse BAF3 cells assessed as growth inhibition after 72 hrs by CCK8 assay; format: cell-based
Method in brief: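 TEL- or LMNA-fusion isogenic BaF3 lines grown in RPMI 1640 with 10% FBS and 1% penicillin/streptomycin at 37 °C, 5% CO₂; suspension cells collected by spinning at 800 rpm for 4 min before use; growth inhibition scored as GI₅₀.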

[17] = target: High affinity nerve growth factor receptor (Homo sapiens, UniProt P04629, G595R); test: Inhibition of LMNA fused TRKA G595R mutant (unknown origin) transfected in mouse BaF3 cells assessed as reduction in phosphorylation at Y490 residue after 2 hrs by Western blot analysis; format: cell-based
Chain of High affinity nerve growth factor receptor (Homo sapiens, UniProt P04629, G595R) (P04629 33-796 G595R limits assumed): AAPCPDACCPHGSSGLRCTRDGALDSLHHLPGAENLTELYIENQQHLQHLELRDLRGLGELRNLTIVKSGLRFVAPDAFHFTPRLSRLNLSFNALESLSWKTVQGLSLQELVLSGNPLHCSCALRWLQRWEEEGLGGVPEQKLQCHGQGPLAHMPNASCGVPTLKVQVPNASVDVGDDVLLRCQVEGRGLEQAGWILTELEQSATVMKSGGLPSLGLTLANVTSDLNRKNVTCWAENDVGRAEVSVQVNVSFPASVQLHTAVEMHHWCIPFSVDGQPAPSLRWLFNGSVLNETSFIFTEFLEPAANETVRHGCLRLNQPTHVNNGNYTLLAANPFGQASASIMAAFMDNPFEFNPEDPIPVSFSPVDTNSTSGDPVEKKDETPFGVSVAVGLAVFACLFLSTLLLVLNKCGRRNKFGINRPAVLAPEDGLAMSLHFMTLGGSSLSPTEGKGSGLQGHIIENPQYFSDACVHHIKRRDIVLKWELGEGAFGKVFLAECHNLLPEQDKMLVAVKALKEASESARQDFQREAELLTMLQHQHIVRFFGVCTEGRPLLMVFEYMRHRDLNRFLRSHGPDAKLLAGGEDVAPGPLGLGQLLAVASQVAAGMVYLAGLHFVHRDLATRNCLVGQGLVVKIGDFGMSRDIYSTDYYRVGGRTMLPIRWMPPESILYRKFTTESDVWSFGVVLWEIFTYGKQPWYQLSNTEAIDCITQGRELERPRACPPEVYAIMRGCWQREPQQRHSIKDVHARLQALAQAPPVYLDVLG

[18] = Toxicity in mouse xenografted with mouse BAF3 cells harboring […] TRKA-G667S mutant assessed as effect on body weight at 40 to 80 mg/kg, po administered twice daily for 10 days; format: organism-based; conditions: in vivo, 240 h, dose 40-80 mg/kg, time 10 day; method in brief: as §4
[19] = Apparent volume of distribution in Beagle dog at 5 mg/kg, po; format: ADME, organism-based, Canis lupus familiaris; conditions: in vivo
[20] = Inhibition of LMNA fused TRKA G667S mutant (unknown origin) transfected in mouse BaF3 cells assessed as reduction in phosphorylation at Y490 residue after 2 hrs by Western blot analysis; conditions: Homo sapiens, BaF3, 2 h
[21] = tested on: KM12-Luc; test: Induction of apoptosis in human KM-12-LUC cells assessed as increase in cleaved PARP level after 24 hrs by Western blot analysis; format: functional, cell-based; conditions: dose 0.01-10 µM
Method in brief: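 KM-12-LUC cells cultured in RPMI 1640 with 10% FBS and 1% penicillin/streptomycin at 37 °C, 5% CO2. Serially diluted compound added for 24 h. Apoptosis read by western blot for PARP cleavage, with β-actin as loading control.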

[22] = tested on: BaF3; test: Antitumor activity against mouse BAF3 cells harboring LMNA fused TRKA-G667S mutant allografted in nude mouse assessed as tumor growth inhibition at 40 mg/kg, po administered twice daily for 10 days relative to control; format: functional; conditions: 240 h, time 10 day, read-out: TGI; method in brief: as §3
[23] = target: VEGFR2 (vascular endothelial growth factor receptor 2), wild type, TEL fusion (Homo sapiens, UniProt P35968); test: Inhibition of wild type TEL fused VEGFR2 (unknown origin) transfected in mouse BAF3 cells assessed as growth inhibition after 72 hrs by CCK8 assay; format: cell-based; conditions: mouse BaF3 cells transfected with wild type TEL-fused VEGFR2
Chain of VEGFR2 (vascular endothelial growth factor receptor 2), wild type, TEL fusion (P35968 whole entry, the tested form may be a part): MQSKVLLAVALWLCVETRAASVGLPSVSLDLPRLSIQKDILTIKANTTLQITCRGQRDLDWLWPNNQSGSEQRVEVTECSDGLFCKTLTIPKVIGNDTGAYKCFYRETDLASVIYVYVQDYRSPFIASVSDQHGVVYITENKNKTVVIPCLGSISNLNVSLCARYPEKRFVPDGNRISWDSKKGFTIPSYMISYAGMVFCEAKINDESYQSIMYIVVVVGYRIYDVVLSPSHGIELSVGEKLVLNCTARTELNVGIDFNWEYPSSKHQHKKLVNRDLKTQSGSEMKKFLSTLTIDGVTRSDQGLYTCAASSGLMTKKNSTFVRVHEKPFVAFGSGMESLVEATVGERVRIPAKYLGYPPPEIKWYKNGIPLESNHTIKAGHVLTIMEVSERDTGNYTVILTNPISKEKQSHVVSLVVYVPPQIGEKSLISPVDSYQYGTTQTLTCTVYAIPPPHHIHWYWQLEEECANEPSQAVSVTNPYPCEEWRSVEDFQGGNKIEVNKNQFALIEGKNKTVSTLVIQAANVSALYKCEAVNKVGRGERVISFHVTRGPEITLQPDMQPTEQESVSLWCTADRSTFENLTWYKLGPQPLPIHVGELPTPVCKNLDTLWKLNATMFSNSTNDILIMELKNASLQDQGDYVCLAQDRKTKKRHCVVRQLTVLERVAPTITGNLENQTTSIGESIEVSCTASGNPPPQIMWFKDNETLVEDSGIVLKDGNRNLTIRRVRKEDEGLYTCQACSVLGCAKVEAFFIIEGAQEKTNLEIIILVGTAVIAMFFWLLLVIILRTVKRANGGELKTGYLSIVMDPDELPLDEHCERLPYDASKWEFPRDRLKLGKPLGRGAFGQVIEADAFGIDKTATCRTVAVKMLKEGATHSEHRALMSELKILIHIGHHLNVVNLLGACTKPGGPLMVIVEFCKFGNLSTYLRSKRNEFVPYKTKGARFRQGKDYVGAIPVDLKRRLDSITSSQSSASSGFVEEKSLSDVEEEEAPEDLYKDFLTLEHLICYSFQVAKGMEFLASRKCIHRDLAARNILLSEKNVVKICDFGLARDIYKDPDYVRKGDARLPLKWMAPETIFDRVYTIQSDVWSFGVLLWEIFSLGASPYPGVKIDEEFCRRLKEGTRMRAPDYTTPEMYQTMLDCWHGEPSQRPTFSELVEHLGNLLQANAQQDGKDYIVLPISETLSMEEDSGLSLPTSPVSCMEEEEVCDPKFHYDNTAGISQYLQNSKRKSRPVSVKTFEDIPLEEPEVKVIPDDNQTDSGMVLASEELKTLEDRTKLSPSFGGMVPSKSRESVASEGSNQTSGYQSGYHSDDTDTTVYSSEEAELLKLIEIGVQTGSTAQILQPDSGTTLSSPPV

[24] = target: T1, High affinity nerve growth factor receptor; test: Inhibition of TEL fused wild type TRKA (unknown origin) transfected in mouse BaF3 cells assessed as reduction in phosphorylation at Y490 residue after 2 hrs by Western blot analysis; format: cell-based; method in brief: as §5
[25] = Apparent volume of distribution in Beagle dog at 1 mg/kg, iv; format: ADME, organism-based, Canis lupus familiaris; conditions: in vivo, read-out: Vz
[26] = AUC (0 to t) in mouse at 1 mg/kg, iv; format: ADME, organism-based; design: dose 1 mg/kg; conditions: in vivo; method in brief: as §1

Cc1nc(NC(=O)CN2CCN(C)CC2)sc1-c1ccc2c(/C=C/c3ccccn3)n[nH]c2c1
AUC(0-t) [1]: 323 ng·h/mL
inhibition in vivo at 40 mg/kg/day [2]: 93.4%
t1/2 [3]: 2.7 h
Activity [4]: Active
Cmax [5]: 363 ng/mL
Activity [6]: Dose-dependent effect
inhibition in vivo at 40 mg/kg/day [7]: 83.1%
Vd [8]: 4.93 L/kg
Activity [9]: Non-Toxic
IC50 [10]: 10.5 nM
t1/2 [11]: 11.8 h
Cmax [12]: 131 ng/mL
Activity [13]: Dose-dependent effect
t1/2 [14]: 3.4 h
EC50 [15]: 69 nM
GI50 at 72 h [16]: 1400 nM
EC50 [17]: 120 nM
Activity [18]: Non-Toxic
Vz [19]: 149260 mL/kg
EC50 [20]: 74 nM
Activity [21]: Dose-dependent effect
inhibition in vivo at 40 mg/kg [22]: 64.9%
GI50 at 72 h [23]: 1180 nM
EC50 [24]: 26 nM
Vd [25]: 17.5 L/kg
AUC(0-t) [26]: 748 ng·h/mL
